25 compounds from ChEMBL document CHEMBL1150350, “Evaluation of the amino acid binding site of Mycobacterium tuberculosis glutamine synthetase for drug discovery” (Bioorg Med Chem, 2008) can be followed below.

For assay [1], the system named is Mycobacterium tuberculosis. The assay is described as follows: Inhibition of Mycobacterium tuberculosis glutamine synthetase at 1 mM in DMSO. The procedure, abridged: (§1)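 Compound from a DMSO stock (2% v/v DMSO final) was preincubated 20 min at RT with unadenylylated MtGS (7 nM subunit) in 50 mM HEPES-HCl pH 7.5, 25 mM MgCl2, 1 mM ATP and 30 mM NH4Cl. Started with 10 mM L-glutamate, 60 min at RT. Phosphate read at 635 nm, corrected by a compound-background plate lacking GS and ATP. Triplicate, % vs uninhibited enzyme.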

Assay [2] has as its system Mycobacterium tuberculosis. The assay is described as follows: Activation of Mycobacterium tuberculosis glutamine synthetase at 1 mM in water. In outline:
(§2)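 Unadenylylated MtGS from an E. coli expression strain, 7 nM subunit, in 50 mM HEPES-HCl pH 7.5 with 25 mM MgCl2, 1 mM ATP and 30 mM NH4Cl. Compound (water stock) was preincubated 20 min at RT, then 10 mM L-glutamate was added and the reaction run 60 min at RT. Released Pi was read at A635 minus a no-GS/no-ATP background. Triplicate; % of uninhibited; t-test, p<0.1.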

For assay [3], the system named is Mycobacterium tuberculosis. As to conditions: at 1 mM.
Assay [4] concerns Mycobacterium tuberculosis. The assay is described as follows: Inhibition of Mycobacterium tuberculosis glutamine synthetase at 0.90 mM in water. The procedure, abridged:
as §2

For assay [5], the system named is Mycobacterium tuberculosis. The assay is described as follows: Inhibition of Mycobacterium tuberculosis glutamine synthetase at 0.75 mM in DMSO. In outline:
as §1

Assay [6] in a line: Inhibition of Escherichia coli glutamine synthetase by transferase assay.
The test system of the next assay is Escherichia coli. The assay is described as follows: Inhibition of Escherichia coli glutamine synthetase at 1.1 mM.
For assay [7], the system named is Mycobacterium tuberculosis. The assay is described as follows: Inhibition of Mycobacterium tuberculosis glutamine synthetase at 0.50 mM in water. The procedure, abridged: as §2
For assay [8], the system named is Mycobacterium tuberculosis. The assay is described as follows: Inhibition of Mycobacterium tuberculosis glutamine synthetase at 0.93 mM in water. The procedure, abridged: as §2
Assay [9] relates to Mycobacterium tuberculosis. The assay is described as follows: Activation of Mycobacterium tuberculosis glutamine synthetase at 0.50 mM in water. The procedure, abridged:
as §2

The subject of assay [10] is Mycobacterium tuberculosis. The assay is described as follows: Inhibition of Mycobacterium tuberculosis glutamine synthetase at 0.20 mM in water. In outline:
as §2

The species entered for assay [11] is Ovis aries. The assay is described as follows: Inhibition of sheep brain glutamine synthetase at 25 mM.
Assay [12] is filed under the species Ovis aries. The assay is described as follows: Inhibition of sheep brain glutamine synthetase at 0.5 mM by transferase assay.
A short description of assay [13]: Inhibition of Mycobacterium tuberculosis glutamine synthetase by transferase assay.
Assay [14] deals with T1, Glutamine synthetase (Salmonella typhimurium (strain LT2 / SGSC1412 / ATCC 700720), UniProt P0A1P6).
T1 sequence (P0A1P6 whole entry): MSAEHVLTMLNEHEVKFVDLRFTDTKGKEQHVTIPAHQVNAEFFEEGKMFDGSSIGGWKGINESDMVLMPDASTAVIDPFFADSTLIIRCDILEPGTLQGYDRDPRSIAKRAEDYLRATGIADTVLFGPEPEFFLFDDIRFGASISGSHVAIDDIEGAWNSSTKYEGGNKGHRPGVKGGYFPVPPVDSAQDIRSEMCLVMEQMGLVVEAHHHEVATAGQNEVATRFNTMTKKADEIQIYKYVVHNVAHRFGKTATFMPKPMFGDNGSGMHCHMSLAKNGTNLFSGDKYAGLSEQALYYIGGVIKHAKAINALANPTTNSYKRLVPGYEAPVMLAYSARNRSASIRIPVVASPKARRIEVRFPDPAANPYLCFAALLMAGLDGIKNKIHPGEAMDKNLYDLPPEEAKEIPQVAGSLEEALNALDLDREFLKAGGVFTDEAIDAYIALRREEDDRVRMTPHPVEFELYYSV
The assay is described as follows: Inhibition of Salmonella Typhimurium glutamine synthetase by transferase assay. Also noted: species or system Salmonella enterica subsp. enterica serovar Typhimurium.

The target of assay [15] is T2, Glutamine synthetase (Glycine max) (UniProt Q43760).
T2 sequence (whole entry): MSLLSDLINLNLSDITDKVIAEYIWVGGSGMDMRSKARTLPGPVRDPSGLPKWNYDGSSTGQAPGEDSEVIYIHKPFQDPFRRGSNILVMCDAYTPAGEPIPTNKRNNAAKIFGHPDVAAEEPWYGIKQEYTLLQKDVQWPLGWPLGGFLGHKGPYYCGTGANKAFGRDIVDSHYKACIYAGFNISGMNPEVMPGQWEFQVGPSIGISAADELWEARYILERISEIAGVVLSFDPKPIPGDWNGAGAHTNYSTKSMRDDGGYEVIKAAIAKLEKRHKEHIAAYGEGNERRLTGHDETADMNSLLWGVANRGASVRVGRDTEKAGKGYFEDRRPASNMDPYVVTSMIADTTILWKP
The assay is described as follows: Inhibition of soybean glutamine synthetase at 0.5 mM by transferase assay.

Assay [16] in a line: Inhibition of sheep brain glutamine synthetase by transferase assay. More on the design: species or system Ovis aries.
The target in assay [17] is T3, Glutamine synthetase (Glycine max, UniProt Q43760).
T3 sequence (Q43760 whole entry): T2 sequence (whole entry)
The assay is described as follows: Inhibition of soybean glutamine synthetase by transferase assay.

Active and inactive are the calls of the source. The rule behind the calls is not given here.

`NS(=O)(=O)c1ccc2[nH]c(=O)[nH]c2c1` registered an inhibition in assay [1] of 24%. `CCOP(=O)(OCC)c1cccc(N[C@@H](CO)C(=O)O)c1`: the result in [2] was Active. In turn, `C[S+]([O-])c1cccc(N[C@@H](CO)C(=O)O)c1` (some centres undefined) registered an inhibition in [3] of 13%. Consider `CSc1cccc(NCC(=O)O)c1`, for which the outcome in assay [4] was inactive. `NS(=O)(=O)c1cccc(N[C@H](CO)C(=O)O)c1` yielded an inhibition in assay [3] of 33%.

For the compound `N[C@@H](CCCP(=O)(O)O)C(=O)O`, in assay [5], the outcome was inactive.

In assay [6], `N[C@@H](CCP(=O)(O)O)C(=O)O` showed a Ki of 54 µM. The compound also had an inhibition with Escherichia coli of 61%. In the case of `CSc1cccc(N[C@H](CO)C(=O)O)c1`, in assay [7], the result was inactive. Turning to `NC(Cc1ccc(CP(=O)(O)O)cc1)C(=O)O` (centres undefined), the outcome in assay [8] was inactive. Consider `O=C(O)c1cccc(N[C@@H](CO)C(=O)O)c1`, for which the result in [2] was Active.

On to `CSc1cccc(N[C@@H](CO)C(=O)O)c1`, for which, in assay [9], the outcome was Active.

In the case of `O=C(O)c1cccc(NC(=O)c2nc[nH]n2)c1`, the inhibition in [1] was 26%. On to `NC(Cc1ccccc1CP(=O)(O)O)C(=O)O` (centres undefined), for which the outcome in assay [10] was inactive. Regarding `O=C(O)c1cccc(N[C@H](CO)C(=O)O)c1`, in [2], the outcome was Active. On to `CCOP(=O)(OCC)c1cccc(N[C@H](CO)C(=O)O)c1`, for which the outcome in [2] was Active. `CS(=O)(=O)CC[C@H](N)C(=O)O`: the inhibition amounted to 33% in assay [3] and 67% in the assay filed under Ovis aries [11]. In the case of `NS(=O)(=O)c1cccc(N[C@@H](CO)C(=O)O)c1`, the outcome in assay [2] was Active. For `O=C(O)CNc1cccc(C(=O)O)c1`, in [2], the outcome was Active. Take `NC[C@H](O)CC[C@H](N)C(=O)O`: the inhibition in assay [3] is 58%; in the assay filed under Ovis aries [12], 22%; in assay [1], 56%; in [15], 21%. Moreover, the IC50 in assay [13] stood at 610 µM. The affinity on Glutamine synthetase [14], expressed as Ki, was 40 µM. `C[S+]([O-])c1cccc(NCC(=O)O)c1` (centres undefined) gave an inhibition in [3] of 30%. In the case of `CCOP(=O)(OCC)c1cccc(NCC(=O)O)c1`, in [1], the inhibition was found to be 42%. `C[S+]([O-])CC[C@H](N)C(=O)O` (some centres undefined) yielded an inhibition in the assay listed under Ovis aries [11] of 11%.

Turning to `CP(=O)(O)CCC(N)C(=O)O` (racemic) [GLUFOSINATE], the IC50 in [13] stood at 1.9 µM. For the compound `N[C@@H](CCNO)C(=O)O`, in assay [3], the inhibition amounted to 26%. Besides, the Ki was found to be 7 µM in assay [16] and 21 µM at Glutamine synthetase [17].

As for `O=C(O)CNc1ccc(O)c(S(=O)(=O)O)c1`, the inhibition in [3] is 48%.

For orientation: inhibition means the percentage by which the read-out fell short of the control. In general, Ki refers to the equilibrium dissociation constant of an inhibitor or competing ligand from its target. A lower Ki goes with a stronger hold on the target. The term IC50 denotes the concentration that inhibits the measured activity by half.
